Reference: ChEMBL document CHEMBL2057126, “Discovery of new inhibitors of Cdc25B dual specificity phosphatases by structure-based virtual screening” (J Med Chem, 2012)
Calls of active or inactive are those of the source. The calls are words filed in the database; no cut-off is given here.

Tests used:
[1] = target: T1, M-phase inducer phosphatase 1 (Homo sapiens) (UniProt P30304); test: Inhibition of recombinant phosphatase activity of Cdc25A catalytic domain expressed in Escherichia coli BL21(DE3) using OMFP as substrate at 100 uM after 15 mins by fluorimetric assay
T1 sequence (whole entry): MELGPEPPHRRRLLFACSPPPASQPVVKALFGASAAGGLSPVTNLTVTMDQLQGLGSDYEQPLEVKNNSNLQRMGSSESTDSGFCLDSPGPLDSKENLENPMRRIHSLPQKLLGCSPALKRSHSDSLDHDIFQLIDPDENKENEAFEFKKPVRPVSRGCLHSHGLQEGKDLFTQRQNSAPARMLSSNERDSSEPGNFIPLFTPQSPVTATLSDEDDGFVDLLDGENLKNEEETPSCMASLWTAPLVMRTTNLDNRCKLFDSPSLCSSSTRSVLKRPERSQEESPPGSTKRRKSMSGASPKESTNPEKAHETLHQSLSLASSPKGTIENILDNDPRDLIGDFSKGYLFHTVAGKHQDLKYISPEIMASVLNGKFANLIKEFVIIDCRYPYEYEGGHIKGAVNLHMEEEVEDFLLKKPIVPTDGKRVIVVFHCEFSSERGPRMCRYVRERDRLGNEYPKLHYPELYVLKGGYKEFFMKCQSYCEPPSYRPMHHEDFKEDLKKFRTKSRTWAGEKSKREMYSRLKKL

[2] = target: T2, M-phase inducer phosphatase 2 (Homo sapiens) (UniProt P30305); test: Inhibition of recombinant phosphatase activity of Cdc25B catalytic domain expressed in Escherichia coli BL21(DE3) using OMFP as substrate at 100 uM after 15 mins by fluorimetric assay
T2 sequence (whole entry): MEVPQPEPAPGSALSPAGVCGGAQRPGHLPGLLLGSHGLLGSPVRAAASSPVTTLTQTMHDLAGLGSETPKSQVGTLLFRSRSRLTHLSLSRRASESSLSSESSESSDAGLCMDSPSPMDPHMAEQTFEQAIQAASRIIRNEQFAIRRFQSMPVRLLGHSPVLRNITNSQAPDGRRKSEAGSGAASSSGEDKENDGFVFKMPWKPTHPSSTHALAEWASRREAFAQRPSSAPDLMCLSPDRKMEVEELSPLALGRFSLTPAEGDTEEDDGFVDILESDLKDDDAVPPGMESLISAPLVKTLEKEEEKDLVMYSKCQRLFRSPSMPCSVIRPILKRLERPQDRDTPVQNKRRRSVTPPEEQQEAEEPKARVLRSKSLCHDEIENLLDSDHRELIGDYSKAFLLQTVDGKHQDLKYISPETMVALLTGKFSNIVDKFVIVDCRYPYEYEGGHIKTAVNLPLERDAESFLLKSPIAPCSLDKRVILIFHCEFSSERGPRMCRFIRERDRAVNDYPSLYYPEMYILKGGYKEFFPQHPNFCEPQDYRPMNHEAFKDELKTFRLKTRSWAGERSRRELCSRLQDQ

[3] = target: T3, M-phase inducer phosphatase 3 (Homo sapiens) (UniProt P30307); test: Inhibition of recombinant phosphatase activity of Cdc25C catalytic domain expressed in Escherichia coli BL21(DE3) using OMFP as substrate at 100 uM after 15 mins by fluorimetric assay
T3 sequence (whole entry): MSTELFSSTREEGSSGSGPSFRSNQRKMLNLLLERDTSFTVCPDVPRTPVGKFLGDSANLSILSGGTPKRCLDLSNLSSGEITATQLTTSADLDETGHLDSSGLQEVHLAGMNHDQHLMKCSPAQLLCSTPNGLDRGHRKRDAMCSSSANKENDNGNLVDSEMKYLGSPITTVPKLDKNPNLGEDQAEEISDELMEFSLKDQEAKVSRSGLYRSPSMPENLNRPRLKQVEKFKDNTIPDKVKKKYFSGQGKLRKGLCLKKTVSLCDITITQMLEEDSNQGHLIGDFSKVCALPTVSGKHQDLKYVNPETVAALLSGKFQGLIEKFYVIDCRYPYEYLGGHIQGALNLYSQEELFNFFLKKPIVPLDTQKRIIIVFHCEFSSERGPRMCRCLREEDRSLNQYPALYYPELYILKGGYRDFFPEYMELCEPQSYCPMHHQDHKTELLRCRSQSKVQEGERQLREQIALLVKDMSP

[4] = target: T2, M-phase inducer phosphatase 2 (Homo sapiens); test: (§1) Inhibition of recombinant phosphatase activity of Cdc25B catalytic domain expressed in Escherichia coli BL21(DE3) using OMFP as substrate by spectrofluorimetric analysis
[5] = target: T4, M-phase inducer phosphatase 2 (Homo sapiens, UniProt P30305); test: as §1
T4 sequence (P30305 whole entry): T2 sequence (whole entry)

[6] = target: T5, M-phase inducer phosphatase 1 (Homo sapiens, UniProt P30304); test: Inhibition of recombinant phosphatase activity of Cdc25A catalytic domain expressed in Escherichia coli BL21(DE3) using OMFP as substrate by spectrofluorimetric analysis
T5 sequence (P30304 whole entry): T1 sequence (whole entry)
In short: (§2)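 Purified recombinant Cdc25A catalytic domain; phosphatase activity measured as OMFP hydrolysis versus inhibitor concentration to derive IC50, with Ki calculated from kinetic measurements. Results are averages ± SD of three determinations.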

[7] = target: T5, M-phase inducer phosphatase 1; test: Inhibition of recombinant phosphatase activity of Cdc25A catalytic domain expressed in Escherichia coli BL21(DE3) using OMFP as substrate by Lineweaver-Burk plot analysis; in short: as §2
[8] = target: T4, M-phase inducer phosphatase 2; test: Competitive inhibition of recombinant phosphatase activity of Cdc25B catalytic domain expressed in Escherichia coli BL21(DE3) using OMFP as substrate by Lineweaver-Burk plot analysis
MCF7 [9] = test: Growth inhibition against human MCF7 cells expressing Cdc25A-C assessed as cell viability at 200 uM after 72 hrs by MTS assay; type: functional, cell-based
In short: (§3)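 MCF-7 breast, PC-3 prostate and K562 leukaemia cells treated 72 h with inhibitor or DMSO vehicle control, then cell viability measured. Values are mean ± SD of three experiments; significance by Student's t test, p ≤ 0.05.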

PC-3 = test: Growth inhibition against human PC3 cells expressing Cdc25A-C assessed as cell viability at 200 uM after 72 hrs by MTS assay; type: functional, cell-based; in short: as §3
K562 = test: Growth inhibition against human K562 cells expressing Cdc25A-C assessed as cell viability at 200 uM after 72 hrs by MTS assay; type: functional, cell-based; in short: as §3
MCF7 [10] = test: Cell cycle arrest in human MCF7 cells assessed as accumulation at G1 phase at 200 uM after 24 hrs by propidium iodide staining-based flow cytometry (reference value: 81.3 +/- 0.01%); type: functional
MCF7 [11] = test: Cell cycle arrest in human MCF7 cells assessed as accumulation at S phase at 200 uM after 24 hrs by propidium iodide staining-based flow cytometry (reference value: 9.35%); type: functional
MCF7 [12] = test: Cell cycle arrest in human MCF7 cells assessed as accumulation at G2/M phase at 200 uM after 24 hrs by propidium iodide staining-based flow cytometry (reference value: 9.4 +/- 0.04%); type: functional
MCF7 [13] = test: Cell cycle arrest in human MCF7 cells assessed as accumulation at G1 phase at 200 uM after 48 hrs by propidium iodide staining-based flow cytometry (reference value: 64.5 +/- 0.02%); type: functional
MCF7 [14] = test: Cell cycle arrest in human MCF7 cells assessed as accumulation at S phase at 200 uM after 48 hrs by propidium iodide staining-based flow cytometry (reference value: 14.5 +/- 0.01%); type: functional
MCF7 [15] = test: Cell cycle arrest in human MCF7 cells assessed as accumulation at G2/M phase at 200 uM after 48 hrs by propidium iodide staining-based flow cytometry (reference value: 21 +/- 0.04%); type: functional
[16] = target: T2, M-phase inducer phosphatase 2 (Homo sapiens); conditions: K562, 200 uM
[17] = Inhibition of Cdc25; design: species or system Homo sapiens

Compound | inhibition [1] | inhibition [2] | inhibition [3] | inhibition [4] | IC50 [5] | IC50 [6] | Ki [7] | Ki [8] | growth inhibition (GI) (MCF7 [9]) | growth inhibition (GI) (PC-3) | growth inhibition (GI) (K562) | Activity (MCF7 [10]) | Activity (MCF7 [11]) | Activity (MCF7 [12]) | Activity (MCF7 [13]) | Activity (MCF7 [14]) | Activity (MCF7 [15]) | inhibition [16] | IC50 [17]
O=C(O)c1ccc(C(=O)c2ccccc2C(=O)O)cc1C(=O)O | 80% | 80% | 63% | Dose-dependent effect | 17.5 µM | 6 µM | 2.3 µM | 5.3 µM | Active | Active | Active | 59.1% | 14.1% | 26.6% | 97% | 1.6% | 1.4% | Active | –
Cc1nc2c(s1)C(=O)C=C(NCCCN(C)CCCNC1=CC(=O)c3nc(-c4cc(F)ccc4F)oc3C1=O)C2=O | – | – | – | – | – | – | – | – | – | – | – | – | – | – | – | – | – | – | 0.02 µM
